# Screening data deposited in PubChem BioAssay by several laboratories.
# Most compounds without a hit are left out; they make up all but 4.5% or so of the library.
# PHOSPHO1 block: inhibitors of human PHOSPHO1 phosphatase. Q8TCT1. recombinant PHOSPHO1, absorbance phosphatase assay. inhibition, % at 13.3 µM. 290,000 tested, 1.1% active. AID 1565; in the data active means inhibition above about 60%
# Target sequence (Q8TCT1 whole entry, looked up): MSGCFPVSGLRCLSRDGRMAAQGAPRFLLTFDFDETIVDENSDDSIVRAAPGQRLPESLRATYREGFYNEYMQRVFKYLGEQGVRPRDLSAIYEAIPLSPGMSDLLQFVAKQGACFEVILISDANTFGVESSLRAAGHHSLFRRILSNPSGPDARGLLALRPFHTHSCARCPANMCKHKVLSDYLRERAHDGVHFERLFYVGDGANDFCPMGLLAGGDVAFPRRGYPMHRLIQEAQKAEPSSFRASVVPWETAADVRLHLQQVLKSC
# MrgX1 ag: human MrgX1 receptor agonism, primary screen; Q96LB2; MrgX1-HEK293 cells, Fluo-4 calcium fluorescence, agonist mode; stronger effect = higher value; B-score at 10 µM; 310,000 tested, 0.44% active; AID 588627;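 active means calcium response B-score plate-corrected fluorescence ratio at least 3 library SD, with starting fluorescence B-score inside 5 SD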
#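 times = overnight plating, then 30 min 37 °C plus 30 min room-temperature dye loading | assay system = stable human MrgX1 HEK293 cell line | input = fifteen thousand cells per well | signal = kinetic calcium dye fluorescence, Fluo-4 NW | dosing = compound delivered in addition one of three | read-out = B-scored fluorescence response ratio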
# MrgX1 allo act: allosterically activates human MrgX1 receptor signaling; 310,000 tested, 0.63% active; MrgX1-HEK293, Fluo-4 calcium flux, FDSS; stronger effect = higher value; B-score at 10 µM;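 active means plate-corrected calcium response at least 3 library SD above typical, normal starting fluorescence, not activating the receptor alone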;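 further: compound read alongside a low EC10 to EC30 dose of BAM8-22 agonist; peak minus trough fluorescence over baseline measured at the second addition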
# RGS4 act: RGS4 potentiation or activation; B-score at 10 µM; 310,000 tested, 0.92% active; AID 463111; HEK293 M3R/inducible RGS4, carbachol calcium flux Fluo4; stronger effect = lower value;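 active means B-score of the integrated calcium signal more than 4 SD below the library mean, with starting fluorescence not abnormally high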;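 further: negative B-score means reduced calcium response which marks RGS4 activation or potentiation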
#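 Material: M3R-expressing HEK293 line, RGS4 induced by doxycycline | Schedule: Overnight RGS4 induction, 30 min dye load 37 °C, 20 min compound RT | Measured by: Fluo4 fluorescence kinetic imaging of calcium | Read-out: Integrated calcium ratio converted to B score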
# MrgX1 antagonist: blocks BAM8-22 activation of human MrgX1 receptor. 310,000 tested, 1.3% active. Q96LB2. MRGX1-HEK293 calcium flux, Fluo-4, BAM8-22 antagonism; stronger effect = lower value. B-score at 10 µM;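 active means calcium-response B-score plate-corrected more than 3 library SD below zero, starting fluorescence within 5 deviations, no agonist response on first addition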;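 further: peak minus trough fluorescence over baseline after final BAM8-22 challenge near maximal dose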
# RGS4 block: human RGS4 inhibition. HEK293 M3R/RGS4 inducible, Fluo-4 calcium flux; stronger effect = higher value; triggered by carbachol at its EC20. B-score at 10 µM. 310,000 tested, 0.45% active;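 active means B-score, a plate-corrected calcium signal, over three deviations above library mean, with baseline fluorescence within five deviations of library mean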;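 further: RGS4 expression induced by doxycycline in cells with stable M3 receptor; B-score is computed from the integrated fluorescence ratio over baseline after carbachol; higher B-score means a larger calcium signal and so more RGS4 inhibition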
# Target sequence (P49798 whole entry, looked up): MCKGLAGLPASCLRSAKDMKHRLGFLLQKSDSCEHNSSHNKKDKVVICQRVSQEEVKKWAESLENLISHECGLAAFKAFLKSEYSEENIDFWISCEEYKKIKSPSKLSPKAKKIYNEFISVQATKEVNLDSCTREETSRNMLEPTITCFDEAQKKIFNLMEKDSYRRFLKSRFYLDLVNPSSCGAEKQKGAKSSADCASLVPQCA
# An asterisk follows results filed as active; i = inactive; . = not tested or not shown.
SMILES,PHOSPHO1 block,MrgX1 ag,MrgX1 allo act,RGS4 act,MrgX1 antagonist,RGS4 block
CN(C)c1ccnc(N(Cc2ccccc2)Cc2ccccc2)c1C#N,18.6,i,i,-11*,i,i
Cc1cc(NCc2ccccc2)nc(N2CCOCC2)n1,18.3,i,i,i,i,i
C#CCN1C(=O)S/C(=C\c2ccc(-c3ccc(C(=O)O)cc3C)o2)C1=O,44.7,i,8.07*,i,i,i
Cc1ccc(NC(=O)CN(C)C(=O)COc2cccc3cccnc23)cc1,-2.0,i,i,i,i,i
CCOCCCNC(=O)c1ccc(N2CCCC2)c(NS(=O)(=O)c2ccc(C)cc2)c1,21.1,i,i,i,i,i
COc1ccc(NC(=S)NCCCCCC(=O)C[N+](=O)[O-])cc1,77.2*,i,i,i,i,i
Cn1c(-c2c(N)n(C3CCCC3)c3nc4ccccc4nc23)nc2ccccc21,0.6,i,i,-8.96*,-7.44*,i
CC1(C)CC(=O)C2=C(C1)Nc1[nH]c(=S)[nH]c(=O)c1C2c1ccccc1 (stereo not drawn),96.3*,i,i,i,i,i
Cc1nnc(N2C(=O)C(O)=C(C(=O)c3ccco3)C2c2ccc(C(C)(C)C)cc2)s1 (stereo not drawn),-10.8,26.8*,i,i,i,i
Cc1ccc(-c2cnc(SCC(=O)N3CCCc4ccccc43)n2C)cc1,76.8*,i,i,.,i,.
CCOc1ccc(C(C)=O)cc1Cc1c(O)nc(N)[nH]c1=O,-14.7,i,i,i,-5.22*,i
Cc1cccc(N2CSC3=C(C#N)C(c4ccc(C)o4)CC(=O)N3C2)c1 (stereo not drawn),76.1*,i,i,i,i,i
CC[N+](C)(CC)CCOC(=O)C(O)(c1ccccc1)C1CCCCC1 (stereo not drawn),-3.8,i,i,i,i,i
CCC(C)NC(=O)CN(c1cc(Cl)cc(Cl)c1)S(C)(=O)=O (stereo not drawn),24.0,i,i,i,i,i
CC(C)c1ccc(NC(=O)c2ccc3c(c2)C(=O)N(Cc2cccnc2)C3=O)cc1,32.7,i,i,i,i,i
O=CN/N=C/c1c(O)ccc2ccccc12,-12.2,i,i,i,-5*,i
CSc1ncccc1C(=O)N1CCCC(CCC(=O)NCc2ccc(F)c(F)c2)C1 (stereo not drawn),-2.1,i,i,i,i,i
O=C(NC1CCCC1)C(c1cccnc1)N(Cc1ccc(F)cc1)C(=O)c1csnn1 (stereo not drawn),39.1,i,i,i,i,i
Cc1cc2nc3ccc(=[N+](C)C)cc-3sc2cc1N,3.1,.,.,-8.45*,.,i
Cc1[nH]n(-c2ccccc2)c(=S)c1C=Nc1cccc([N+](=O)[O-])c1,107.1*,i,i,i,i,i
CCOc1cc(C(=O)CSc2nnc(CNc3ccc(Cl)cc3)o2)ccc1NC(=O)CC,84.1*,i,i,i,i,i
COc1ccc([C@@H]2C[C@H](c3ccccc3)Oc3cc(C)cc(C)c32)cc1,6.5,.,.,i,.,i
Oc1ccc(N2CCN(c3ncnc4sc5c(c34)CCC5)CC2)cc1,75.2*,i,i,i,i,i
COc1ccc(Cl)cc1C(=O)Nc1ccc(NC(=O)C(C)C)cc1,29.5,i,i,i,i,i
O=C(CSc1ccccn1)Nc1ccc(NC(=O)CSc2ccccn2)cc1,6.1,i,i,i,i,i
SMILES,PHOSPHO1 block,MrgX1 ag,MrgX1 allo act,RGS4 act,MrgX1 antagonist,RGS4 block
CC(Sc1ccccc1)C(=O)NCC(c1ccco1)N1CCCCC1 (stereo not drawn),.,i,i,i,i,i
CC(=O)Nc1ccc(-c2csc(Nc3ccc(Cl)cn3)n2)cc1,-11.8,i,7.16*,i,i,i
COc1ccc(C2CC(=O)N3CN(c4ccc(C)c(Cl)c4)CSC3=C2C#N)cc1 (stereo not drawn),82.8*,i,i,i,i,i
CN(C)c1ccc(/C=N/N=C(N)N)cc1[N+](=O)[O-],32.8,36.7*,i,i,i,i
COc1ccc(N2CC(C(=O)NCCCN3CCOCC3)CC2=O)cc1 (stereo not drawn),60.1*,i,i,i,i,i
CSc1nnc(NC(=O)c2ccc(S(=O)(=O)N3CCOCC3)cc2)s1,7.5,i,i,i,i,i
O=C1c2ccccc2C(=O)C1c1ccc(Cl)cc1,32.6,i,i,i,-6.48*,i
COc1cccc2c1C(=O)c1ccc3ccccc3c1C2=O,86.8*,i,i,i,i,i
Oc1ccccc1C=NCCN=Cc1ccccc1O,7.8,i,i,i,i,i
Cc1ccc(-c2csc3ncnc(N4CCN(C(=O)c5ccccc5)CC4)c23)cc1,3.2,i,i,i,i,i
Cc1nn(C(C)C(=O)NC(C)CCc2ccccc2)c(=O)c2cc3occc3n12 (stereo not drawn),34.4,i,i,i,-7.6*,i
Cc1cc(Nc2ccc(F)cc2)nc(N)n1,21.5,i,i,i,i,i
CCOc1ccc(CCNC(=O)CCc2nnc3ccc(N4CCCCC4)nn23)cc1OCC,7.0,i,i,i,i,i
CCC(C)(C)n1nnnc1C(c1cc2cc(C)ccc2[nH]c1=O)N1CCCc2ccccc21 (stereo not drawn),75.4*,i,i,i,i,i
FC(F)Oc1ccc(-c2csc(NNC3=NCCCCC3)n2)cc1,60.9*,i,i,i,i,i
Cc1cccc(NC2=NCC(=O)N2Cc2cccs2)c1,49.6,i,i,i,i,i
C[N+]1=C2CCCCCN2C(O)(c2ccccc2)C1 (stereo not drawn),86.0*,i,i,i,i,i
COc1ccc(/C=C/C(=O)NC(=S)NNC(=O)c2c(-c3ccccc3)noc2C)cc1,-26.9,28.9*,i,i,i,i
c1ccc(-c2nc(CSc3nnnn3-c3ccccc3)cs2)cc1,14.4,i,i,i,i,i
c1ccc(Cc2nn3c(C4COc5ccccc5O4)nnc3s2)cc1 (stereo not drawn),62.4*,i,i,i,i,i
